Published values pooled from the literature.
Cell line: HepG2
Read-out: cell growth or viability

Cc1ccc(-c2cc(-c3ccc(Cl)cc3)c3c(=O)[nH]c(=O)[nH]c3n2)cc1
IC50 (MTT; 48 h): 8.46 µM

CN(C)c1cc(NC(=O)Cc2cncnc2)c(O)c2c1C[C@H]1C[C@H]3[C@H](N(C)C)C(O)=C(C(N)=O)C(=O)[C@@]3(O)C(O)=C1C2=O
IC50 (ATP luminescence; 72 h): 84.8 µg/mL

Clc1ccc(-c2nnc(Nc3ccc(C4=NNC(c5ccc(Cl)cc5)C4)cc3)c3ccccc23)cc1 (stereo not drawn)
IC50 (MTT; 72 h): 0.8 µM

C[C@H](CCC(=O)O)[C@H]1CC[C@H]2[C@@H]3CC[C@@H]4C[C@H](O)CC[C@]4(C)[C@H]3CC[C@]12C
IC50 (MTT; 72 h): 52 µM

CCOc1nc(-c2cccc(O)c2)cc(-c2cc3ccccc3nc2N2CCOCC2)c1C#N
IC50 (MTT; 72 h): 0.132 µM

CN(C)c1cc(NC(=O)CCc2cccnc2)c(O)c2c1C[C@H]1C[C@H]3[C@H](N(C)C)C(O)=C(C(N)=O)C(=O)[C@@]3(O)C(O)=C1C2=O
IC50 (ATP luminescence; 72 h): > 200 µg/mL

O=C(Cc1csc(NC(=O)c2cc3ccccc3[nH]2)n1)NO
IC50 (MTT; 24 h): 67.9 µM

CN(C)c1cc(NC(=O)CNC(C)(C)C)c(O)c2c1C[C@H]1C[C@H]3[C@H](N(C)C)C(O)=C(C(N)=O)C(=O)[C@@]3(O)C(O)=C1C2=O
IC50 (ATP luminescence; 72 h): > 200 µg/mL

COc1ccc2nc(N3CCOCC3)c(-c3cc(-c4cccc(O)c4)nc4[nH]nc(N)c34)cc2c1
IC50 (MTT; 72 h): 0.087 µM

CN(C)c1cc(NC(=O)Cc2cnccn2)c(O)c2c1C[C@H]1C[C@H]3[C@H](N(C)C)C(O)=C(C(N)=O)C(=O)[C@@]3(O)C(O)=C1C2=O
IC50 (ATP luminescence; 72 h): > 200 µg/mL

COc1ccc(-c2cc(-c3c(OC)cccc3OC)c3c(=O)n(C)c(=O)n(C)c3n2)cc1
IC50 (MTT; 48 h): 10.5 µM

COc1cccc2c1C(=O)c1c(O)c3c(c(O)c1C2=O)C[C@@](O)(C(=O)CO)C[C@@H]3O[C@H]1C[C@H](N)[C@H](O)[C@H](C)O1
IC50 (MTT; 72 h): 0.355 µM

Cc1nc(Nc2ncc(C(=O)Nc3c(C)cccc3Cl)s2)cc(N2CCN(CCO)CC2)n1
IC50 (MTT; 24 h): 60.8 µM

CCCOc1nc(-c2cccc(O)c2)cc(-c2cc3cc(Cl)ccc3nc2N2CCOCC2)c1C#N
IC50 (MTT; 72 h): 0.084 µM

COc1ccc(-c2cc(-c3ccccc3Cl)c3c(=O)[nH]c(=O)[nH]c3n2)cc1
IC50 (MTT; 48 h): 18.9 µM

CN(C)c1cc(NC(=O)Cc2ncccn2)c(O)c2c1C[C@H]1C[C@H]3[C@H](N(C)C)C(O)=C(C(N)=O)C(=O)[C@@]3(O)C(O)=C1C2=O
IC50 (ATP luminescence; 72 h): 108 µg/mL

COc1ccc(-c2cc(-c3ccc(OC)cc3)c3c(=O)[nH]c(=O)[nH]c3n2)cc1
IC50 (MTT; 48 h): 9.62 µM

COc1nc(NCc2cn(-c3ccc(C(=O)Nc4ccccc4)cc3)nn2)nc(OC)n1
IC50 (MTT; 72 h): 1.48 µM

COc1ccc(-c2cc(-c3cccc(Br)c3)c3c(=O)n(C)c(=O)n(C)c3n2)cc1
IC50 (MTT; 48 h): 12.4 µM

CN(C)c1ccc(O)c2c1C[C@H]1C[C@H]3[C@H](N(C)C)C(O)=C(C(N)=O)C(=O)[C@@]3(O)C(O)=C1C2=O
IC50 (ATP luminescence; 72 h): > 200 µg/mL

Cc1ccc(-c2cc(-c3c(Cl)cccc3Cl)c3c(=O)n(C)c(=O)n(C)c3n2)cc1
IC50 (MTT; 48 h): 7.49 µM

CN(C)c1cc(NC(=O)Cc2ccncc2)c(O)c2c1C[C@H]1C[C@H]3[C@H](N(C)C)C(O)=C(C(N)=O)C(=O)[C@@]3(O)C(O)=C1C2=O
IC50 (ATP luminescence; 72 h): > 200 µg/mL

COc1ccc2[nH]c(C(=O)Nc3nc(CC(=O)O)cs3)cc2c1
IC50 (MTT; 24 h): 59.8 µM

COc1ccc(-c2cc(-c3cc(OC)ccc3OC)c3c(=O)n(C)c(=O)n(C)c3n2)cc1
IC50 (MTT; 48 h): 16.4 µM
